Experimental data from ChEMBL document CHEMBL5724801, “EUbOPEN Chemogenomics Library - Multiplex” (2024).
Where “and” joins values, the source holds several entries; their conditions need not be identical. Equal entries are not always repeated.

Tested on: Fibroblast
Experiment: Multiplex assay against human fibroblast
Type: toxicity, cell-based
In short: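 At seeding, live cells were stained with Hoechst33342, BioTracker Green Microtubule Cytoskeleton Dye, MitoTracker Red and Annexin V Alexa Fluor 680. After compound addition they were imaged on a CQ1 microscope at 37°C and 5% CO2, and CellPathfinder machine-learning gating sorted them into Hoechst high-intensity objects or normal cells, with normal cells further split into healthy, pyknosed or fragmented nuclei and pyknosed cells into mitotic or apoptotic. Tubulin, mitochondrial-mass and membrane-permeability phenotypes are given as per cents of cells with healthy nuclei.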

[1] = 12 h, 1 µM, compound concentration 1 uM
[2] = 12 h, 10 µM, compound concentration 10 uM
[3] = 24 h, 1 µM, compound concentration 1 uM
[4] = 24 h, 10 µM, compound concentration 10 uM
[5] = 48 h, 1 µM, compound concentration 1 uM
[6] = 48 h, 10 µM, compound concentration 10 uM

SMILES: CCOc1ccccc1C(=O)NCC1(N2CCN(CC)CC2)CCCCC1
- Population Apoptotic (%) [1]: 8% and 22.22%
- Population Healthy Nuclei (%) [1]: 51.46% and 68.29%
- Population Hoechst High Intensity Objects (%) [1]: 0%
- Population Membrane Permeable-Phenotype (%) [1]: 3.41% and 2.98%
- Population Mitochondria Different-Phenotype (%) [1]: 3.41% and 11.31%
- Population Mitotic Cells (%) [1]: 92% and 77.78%
- Population Normal (%) [1]: 100%
- Population Pyknosed Nuclei (%) [1]: 29.24% and 25.61%
- Population Tubulin-Different-Phenotype (%) [1]: 10.23% and 23.81%
- Total Cell Count [1]: 171 and 246
- Population Apoptotic (%) [2]: 12.35% and 12.82%
- Population Fragmented Nuclei (%) [2]: 13.04% and 5.43%
- Population Healthy Nuclei (%) [2]: 42.93% and 73.37%
- Population Hoechst High Intensity Objects (%) [2]: 0%
- Population Membrane Permeable-Phenotype (%) [2]: 5.06% and 9.63%
- Population Mitochondria Different-Phenotype (%) [2]: 41.77% and 25.19%
- Population Mitotic Cells (%) [2]: 87.65% and 87.18%
- Population Normal (%) [2]: 100%
- Population Pyknosed Nuclei (%) [2]: 44.02% and 21.2%
- Population Tubulin-Different-Phenotype (%) [2]: 65.82% and 80.74%
- Total Cell Count [2]: 184
- Population Apoptotic (%) [3]: 15.79% and 31.25%
- Population Fragmented Nuclei (%) [3]: 10.24% and 5.42%
- Population Healthy Nuclei (%) [3]: 66.87% and 81.25%
- Population Hoechst High Intensity Objects (%) [3]: 0%
- Population Membrane Permeable-Phenotype (%) [3]: 1.8% and 4.1%
- Population Mitochondria Different-Phenotype (%) [3]: 4.5% and 8.72%
- Population Mitotic Cells (%) [3]: 84.21% and 68.75%
- Population Normal (%) [3]: 100%
- Population Pyknosed Nuclei (%) [3]: 22.89% and 13.33%
- Population Tubulin-Different-Phenotype (%) [3]: 12.61% and 24.1%
- Total Cell Count [3]: 166 and 240
- Population Apoptotic (%) [4]: 12.5% and 5.13%
- Population Fragmented Nuclei (%) [4]: 13.66% and 11.26%
- Population Healthy Nuclei (%) [4]: 62.93% and 71.17%
- Population Hoechst High Intensity Objects (%) [4]: 0%
- Population Membrane Permeable-Phenotype (%) [4]: 3.1% and 5.06%
- Population Mitochondria Different-Phenotype (%) [4]: 45.74% and 22.78%
- Population Mitotic Cells (%) [4]: 87.5% and 94.87%
- Population Normal (%) [4]: 100%
- Population Pyknosed Nuclei (%) [4]: 23.41% and 17.57%
- Population Tubulin-Different-Phenotype (%) [4]: 68.22% and 84.81%
- Total Cell Count [4]: 205 and 222
- Population Apoptotic (%) [5]: 21.43% and 23.08%
- Population Fragmented Nuclei (%) [5]: 13.04% and 10.42%
- Population Healthy Nuclei (%) [5]: 79.35% and 84.17%
- Population Hoechst High Intensity Objects (%) [5]: 0%
- Population Membrane Permeable-Phenotype (%) [5]: 0.68% and 0.5%
- Population Mitotic Cells (%) [5]: 78.57% and 76.92%
- Population Normal (%) [5]: 100%
- Population Pyknosed Nuclei (%) [5]: 7.61% and 5.42%
- Population Tubulin-Different-Phenotype (%) [5]: 8.9% and 21.29%
- Total Cell Count [5]: 184 and 240
- Population Apoptotic (%) [6]: 15.79% and 45.16%
- Population Fragmented Nuclei (%) [6]: 15.15% and 7.88%
- Population Healthy Nuclei (%) [6]: 76.62% and 79.25%
- Population Hoechst High Intensity Objects (%) [6]: 1.28% and 0%
- Population Membrane Permeable-Phenotype (%) [6]: 3.39% and 4.71%
- Population Mitochondria Different-Phenotype (%) [6]: 27.12% and 15.18%
- Population Mitotic Cells (%) [6]: 84.21% and 54.84%
- Population Normal (%) [6]: 98.72% and 100%
- Population Pyknosed Nuclei (%) [6]: 8.23% and 12.86%
- Population Tubulin-Different-Phenotype (%) [6]: 62.15% and 89.01%
- Total Cell Count [6]: 234 and 241

SMILES: Cl.Clc1cc2cc(c1)-c1cnn3ccc(nc13)NCCOCCO2
- Population Apoptotic (%) [1]: 25.93% and 36.11%
- Population Fragmented Nuclei (%) [1]: 12.14% and 4.56%
- Population Healthy Nuclei (%) [1]: 61.65% and 80.5%
- Population Hoechst High Intensity Objects (%) [1]: 0%
- Population Membrane Permeable-Phenotype (%) [1]: 11.02% and 2.58%
- Population Mitochondria Different-Phenotype (%) [1]: 4.72% and 10.82%
- Population Mitotic Cells (%) [1]: 74.07% and 63.89%
- Population Normal (%) [1]: 100%
- Population Pyknosed Nuclei (%) [1]: 26.21% and 14.94%
- Population Tubulin-Different-Phenotype (%) [1]: 11.02% and 23.2%
- Total Cell Count [1]: 206 and 241
- Population Apoptotic (%) [2]: 10.2% and 20.59%
- Population Fragmented Nuclei (%) [2]: 10.65% and 5.56%
- Population Healthy Nuclei (%) [2]: 66.67% and 78.7%
- Population Hoechst High Intensity Objects (%) [2]: 0%
- Population Membrane Permeable-Phenotype (%) [2]: 8.33% and 4.71%
- Population Mitochondria Different-Phenotype (%) [2]: 12.5% and 18.82%
- Population Mitotic Cells (%) [2]: 89.8% and 79.41%
- Population Normal (%) [2]: 100%
- Population Pyknosed Nuclei (%) [2]: 22.69% and 15.74%
- Population Tubulin-Different-Phenotype (%) [2]: 22.22% and 26.47%
- Total Cell Count [2]: 216
- Population Apoptotic (%) [3]: 31.43% and 41.38%
- Population Fragmented Nuclei (%) [3]: 12.22% and 6.72%
- Population Healthy Nuclei (%) [3]: 71.95% and 82.46%
- Population Hoechst High Intensity Objects (%) [3]: 0%
- Population Membrane Permeable-Phenotype (%) [3]: 6.29% and 4.52%
- Population Mitochondria Different-Phenotype (%) [3]: 3.14% and 6.33%
- Population Mitotic Cells (%) [3]: 68.57% and 58.62%
- Population Normal (%) [3]: 100%
- Population Pyknosed Nuclei (%) [3]: 15.84% and 10.82%
- Population Tubulin-Different-Phenotype (%) [3]: 15.09% and 21.72%
- Total Cell Count [3]: 221 and 268
- Population Fragmented Nuclei (%) [4]: 7.39% and 6.93%
- Population Healthy Nuclei (%) [4]: 79.13% and 78.79%
- Population Hoechst High Intensity Objects (%) [4]: 0%
- Population Membrane Permeable-Phenotype (%) [4]: 3.3%
- Population Mitochondria Different-Phenotype (%) [4]: 8.79% and 13.74%
- Population Mitotic Cells (%) [4]: 90.32% and 69.7%
- Population Normal (%) [4]: 100%
- Population Pyknosed Nuclei (%) [4]: 13.48% and 14.29%
- Population Tubulin-Different-Phenotype (%) [4]: 20.33% and 33.52%
- Total Cell Count [4]: 230 and 231
- Population Apoptotic (%) [5]: 31.03% and 50%
- Population Fragmented Nuclei (%) [5]: 12.03% and 5.81%
- Population Healthy Nuclei (%) [5]: 75.93% and 90.31%
- Population Hoechst High Intensity Objects (%) [5]: 0%
- Population Membrane Permeable-Phenotype (%) [5]: 3.28% and 3%
- Population Mitotic Cells (%) [5]: 68.97% and 50%
- Population Normal (%) [5]: 100%
- Population Pyknosed Nuclei (%) [5]: 12.03% and 3.88%
- Total Cell Count [5]: 241 and 258
- Population Apoptotic (%) [6]: 16.67% and 38.89%
- Population Fragmented Nuclei (%) [6]: 10.79% and 5.86%
- Population Healthy Nuclei (%) [6]: 86.72% and 86.61%
- Population Hoechst High Intensity Objects (%) [6]: 0%
- Population Membrane Permeable-Phenotype (%) [6]: 1.91% and 6.76%
- Population Mitochondria Different-Phenotype (%) [6]: 11% and 9.66%
- Population Mitotic Cells (%) [6]: 83.33% and 61.11%
- Population Normal (%) [6]: 100%
- Population Pyknosed Nuclei (%) [6]: 2.49% and 7.53%
- Population Tubulin-Different-Phenotype (%) [6]: 13.88% and 38.65%
- Total Cell Count [6]: 241 and 239
